# Activity calls are given as the source filed them.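 How the source made its calls, unless noted: active means GFP response above 150% of the DMSO level; inconclusive means fewer than 70 events counted for a yeast strain; inactive means the rest.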
# Columns and labels:
# [1] = hit retest on RPL19A-GFP reporter strain – cell-based, S. cerevisiae, flow cytometry, cherry picks, mother/daughter gates, confirmation (AID 2270;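 active means GFP response below 50% of the DMSO control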); details: 3 h, at 10 µM, stronger effect = lower value, 100 = same GFP as DMSO wells
# [2] = yeast TOR pathway reporter LAP4-GFP change – cell-based, cherry picks, flow cytometry, mother/daughter gates, confirmation (AID 2271;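 active means GFP response above 150% of the DMSO control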;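 further: ratio of sample to DMSO plate mean so 100% equals DMSO level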); details: S. cerevisiae LAP4-GFP strain, 3 h, at 10 µM, stronger effect = higher value, 100 means same as DMSO control
# Outline: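 Measured by: GFP by flow cytometry. Test system: GFP-fusion yeast strain. Input: yeast cells seeded at OD600 of 0.2. Timing: 30 °C, 3 h compound incubation, rotating. Buffer or medium: synthetic complete medium for yeast. Benchmarks: DMSO-only negative wells, rapamycin 400 ng/mL positive wells. Compound: 10 µM single dose.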
# [3] = TOR pathway reporter MEP2-GFP, retest of hits – S. cerevisiae, flow cytometry GFP, cherry picks, confirmation (AID 2272;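 active means GFP response above 150% of the DMSO control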;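 further: ratio of well signal to plate DMSO mean so 100% equals DMSO level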); details: S. cerevisiae MEP2-GFP strain, 3 h, at 10 µM, stronger effect = higher value
# [4] = yeast AGP1-GFP fluorescence change, single-dose – cell-based, flow cytometry, S. cerevisiae, cherry picks, confirmation (AID 2273);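 further: median GFP channel fluorescence over the whole cell population gate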; details: S. cerevisiae AGP1-GFP strain, 3 h, at 10 µM
# [5] = TOR pathway CIT2 reporter hit retest – S. cerevisiae, GFP fusion, cherry picks, mother/daughter gates, confirmation (AID 2274); details: S. cerevisiae CIT2-GFP strain, flow cytometry, 3 h, at 10 µM, stronger effect = higher value
# [6] = measured here: daughter cell gate
# [7] = measured here: mother cell gate
# [8] = measured here: daughter cell gate response
# [9] = measured here: mother cell gate response
Compound,GFP response vs DMSO [1],"GFP response vs DMSO [1, 6]","GFP response vs DMSO [1, 7]",GFP response relative to DMSO [2],"GFP response relative to DMSO [2, 8]","GFP response relative to DMSO [2, 9]",GFP response vs DMSO [3],"GFP response, % of DMSO [4]","GFP response, % of DMSO [5]","GFP response, % of DMSO [5, 6]","GFP response, % of DMSO [5, 7]"
O=C(/C=C/c1ccccc1)Nc1ncn[nH]1,97.4% (inactive),97.3%,96%,135% (inactive),125%,137%,102% (inactive),98% (inactive),97.8% (inactive),100%,94.5%
CCCc1ccc(C(=O)N2CCN(c3ccccc3OCC)CC2)cc1,99.1% (inactive),98.8%,99.2%,95.3% (inactive),93.6%,93.6%,97.5% (inactive),96.9% (inactive),96.4% (inactive),96.4%,94.5%
Cc1ccc(C(=O)N2c3ccccc3NC(=O)C2C)cc1 (stereo not drawn),99.9% (inactive),98.1%,100%,102% (inactive),98.7%,105%,100% (inactive),100% (inactive),97.8% (inactive),94.8%,98.7%
CCc1nnc(NC(=O)c2ccc(S(=O)(=O)N(CCOC)CCOC)cc2)o1,95% (inactive),94.4%,96.2%,91.5% (inactive),96%,90.8%,96.2% (inactive),97.8% (inactive),99.7% (inactive),101%,101%
COc1ccccc1CN1C(=O)c2cccc3cccc(c23)C1=O,100% (inactive),100%,100%,91.9% (inactive),90.7%,91.6%,104% (inactive),108% (inactive),99.3% (inactive),100%,98%
CC(=O)Oc1c(C)cc(Cl)cc1C(=O)Nc1ccc([N+](=O)[O-])cc1Cl,97% (inactive),96%,98.2%,91.2% (inactive),92%,93%,101% (inactive),97.9% (inactive),90.9% (inactive),93.7%,89.8%
N#C/C(=C\c1c(N2CCCCCC2)nc2ccccn2c1=O)C(=O)NCc1ccco1,96% (inactive),97.9%,96.2%,92.8% (inactive),96%,92.9%,98.3% (inactive),95.6% (inactive),96.9% (inactive),99.1%,96.1%
Cc1ccc(/C=c2\sc3nc(-c4cccs4)nn3c2=O)o1,98.6% (inactive),95.9%,95.4%,128% (inactive),117%,131%,163% (inactive),95.4% (inactive),104% (inactive),101%,104%
O=C(CSc1nnc(-c2ccccn2)n1Cc1ccccc1)N1CCOCC1,103% (inactive),102%,102%,105% (inactive),107%,105%,108% (inactive),101% (inactive),104% (inactive),105%,105%
CCOc1ccc(Nc2ccc(C(=O)O)cc2[N+](=O)[O-])cc1,102% (inactive),98.4%,104%,101% (inactive),99.1%,100%,101% (inactive),97.8% (inactive),98.8% (inactive),95.6%,96.8%
CS(=O)(=O)Nc1ccc(C2=NN(S(C)(=O)=O)C(c3ccccc3)C2)cc1 (stereo not drawn),98.7% (inactive),98.1%,98.6%,133% (inactive),138%,129%,157% (inactive),115% (inactive),114% (inactive),112%,114%
COc1cccc(-c2nnc(NC(=O)c3ccc(S(=O)(=O)N(CC(C)C)CC(C)C)cc3)o2)c1,99.7% (inactive),99.8%,100%,98.8% (inactive),97.9%,97.5%,102% (inactive),101% (inactive),102% (inactive),102%,101%
COc1ccc(N2C(=O)C(Cl)=C(N(CCO)Cc3ccccc3)C2=O)cc1,101% (inactive),99.1%,102%,98.2% (inactive),99.1%,99.4%,101% (inactive),102% (inactive),100% (inactive),101%,99.3%
COc1cc(OC)cc(C(=O)N2CCN(c3ccccc3F)CC2)c1,98.6% (inactive),97.3%,99.1%,97.4% (inactive),98.7%,98.3%,100% (inactive),98.3% (inactive),99.1% (inactive),99.7%,98.7%
O=C1C(Cl)=C(NCCc2ccccc2)C(=O)N1CCc1ccccc1,103% (inactive),103%,104%,106% (inactive),107%,101%,112% (inactive),103% (inactive),106% (inactive),106%,106%
CCc1ccc(-c2csc(NC(=O)COC(=O)CCc3nc4ccccc4s3)n2)cc1,105% (inactive),102%,106%,98.2% (inactive),97.5%,98.4%,103% (inactive),103% (inactive),106% (inactive),101%,105%
CC(C)c1nnc(NC(=O)c2nc(S(=O)(=O)Cc3ccc(F)cc3)ncc2Cl)s1,95.8% (inactive),96%,96.9%,101% (inactive),102%,99.5%,99.5% (inactive),102% (inactive),99.3% (inactive),100%,100%

Compound,GFP response vs DMSO [1],"GFP response vs DMSO [1, 6]","GFP response vs DMSO [1, 7]",GFP response relative to DMSO [2],"GFP response relative to DMSO [2, 8]","GFP response relative to DMSO [2, 9]",GFP response vs DMSO [3],"GFP response, % of DMSO [4]","GFP response, % of DMSO [5]","GFP response, % of DMSO [5, 6]","GFP response, % of DMSO [5, 7]"
Cc1c(N2C(=O)/C(=C\c3ccccc3O)SC2=S)c(=O)n(-c2ccccc2)n1C,101% (inactive),96%,98.3%,134% (inactive),130%,137%,102% (inactive),93.2% (inactive),105% (inactive),109%,95.6%
COc1cc(/C=N/Nc2nc(C)cc(=O)[nH]2)ccc1O,100% (inactive),104%,98.8%,87.2% (inactive),89.3%,86.7%,106% (inactive),105% (inactive),117% (inactive),121%,115%
O=[N+]([O-])c1ccc(Sc2ccccc2)nc1,97.8% (inactive),97.3%,98%,104% (inactive),104%,105%,108% (inactive),105% (inactive),101% (inactive),101%,103%
COc1ccc(CCNc2nc(-c3sc(C)nc3C)cs2)cc1OC,96.6% (inactive),97.6%,95.4%,106% (inactive),104%,105%,102% (inactive),93.7% (inactive),101% (inactive),103%,99.7%
COc1ccc(CC(=O)Oc2ccccc2C)cc1,98% (inactive),99.6%,98.3%,100% (inactive),97.9%,98.5%,102% (inactive),94.3% (inactive),96.4% (inactive),96.4%,95.6%
O=c1c2c(-c3cccs3)csc2ncn1/N=C/c1ccccn1,98.4% (inactive),95.2%,96.5%,119% (inactive),112%,121%,99% (inactive),99.2% (inactive),91.5% (inactive),92%,89.5%
COc1ccccc1-c1nnc(NC(=O)c2ccc(S(=O)(=O)N(C)Cc3ccccc3)cc2)o1,100% (inactive),98.8%,100%,95.3% (inactive),95%,94.6%,104% (inactive),98.9% (inactive),97.8% (inactive),98.3%,98%
O=C(Nc1ccc(Cl)cc1Cl)c1cccc(N2C(=O)C=CC2=O)c1,76.5% (inactive),70.3%,65.5%,204% (active),123%,179%,111% (inactive),99.1% (inactive),96.9% (inactive),105%,80.7%
O=C(NC(=S)NNC(=O)c1ccc(Cl)cc1Cl)c1cccnc1,102% (inactive),103%,102%,97.3% (inactive),96.6%,98.2%,101% (inactive),104% (inactive),98.4% (inactive),100%,96.7%
Cc1ccc(Sc2ncnc3onc(C)c23)cc1,95.4% (inactive),95.7%,95.5%,117% (inactive),117%,117%,96.8% (inactive),99% (inactive),105% (inactive),105%,102%
COc1cc(/C=C/c2ccc3c(Br)cc(Br)c(O)c3n2)ccc1O,101% (inactive),107%,102%,107% (inactive),106%,108%,108% (inactive),98.6% (inactive),99.7% (inactive),105%,89.8%
O=S(=O)(Nc1ccc(Br)cc1)c1cccc2nonc12,97.4% (inactive),97.5%,98.3%,96.5% (inactive),95%,95.6%,99.5% (inactive),93.8% (inactive),97.8% (inactive),98.3%,95.6%
COc1ccc(CC(=O)NCc2ccccn2)cc1OC,97.6% (inactive),97.8%,98%,93.8% (inactive),95.6%,96.2%,100% (inactive),100% (inactive),97.8% (inactive),96.5%,95.5%
COc1ccc(-c2noc(CCCC(=O)NCCc3ccccc3)n2)cc1OC,99.3% (inactive),97.3%,97.3%,100% (inactive),101%,101%,103% (inactive),100% (inactive),101% (inactive),101%,100%
CC(Oc1ccc(Cl)cc1Cl)C(=O)NC1=NN(c2ccccc2)C(=O)C1 (stereo not drawn),95.8% (inactive),98.9%,96.4%,101% (inactive),101%,98.3%,98.3% (inactive),102% (inactive),98.3% (inactive),99.1%,97.3%
CCCCCCCCC/C(=N\O)c1ccccn1,85% (inactive),81.4%,82.6%,214% (active),170%,213%,108% (inactive),89.3% (inactive),97.2% (inactive),90.5%,97.1%

# From PubChem BioAssay
